SMILES strings stand for the structures.

A short description of the series: Toxicity liver stage against HepG2, at 10uM. Format: cell-based. On the set-up: test concentration 10 uM, cell line HepG2-A16-CD81EGFP. The following applies: human, HepG2-A16-CD81EGFP cells; read-out: INHIBITION
In a few lines:
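Uninfected HepG2-A16-CD81EGFP cells, 3 × 10^3 per well, 1536-well, plated on prespotted compound at 10 μM final, parasite-free screening media added to match infected plates; puromycin 10 μM positive, DMSO 0.5% negative; run in parallel with 48 h PbLuc assay at 37 °C, 5% CO2; viability by CellTiter-Glo luminescence, normalized to controls.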
As to `c1ccc2oc(C3CCN(Cc4ncon4)CC3)nc2c1`, the cytotoxicity at 10 µM amounted to 2.56%.
For the compound `COCCCNC(=O)N1CCN(C(=O)c2nsc3ccc(C)cc23)CC1`, the cytotoxicity at 10 µM came out at 12.3%.
As for `CN1CCN(C(=O)c2ncn3c2CNS(=O)(=O)c2ccccc2-3)CC1`, the cytotoxicity at 10 µM was 4.5%.
Take `O=C(N1CCCC1)N1CCC2(CC(=O)N(c3ccc4c(c3)OCO4)C2)C1` (stereo not given): the cytotoxicity at 10 µM came to 9.79%.
As to `CN(C)C(=O)[C@@H]1CCO[C@@H]2CCN(c3ncccn3)C[C@H]21`, the cytotoxicity at 10 µM amounted to 6.65%.
As for `COc1ccc(C(=O)COc2coc(CN3CCSCC3)cc2=O)cc1`, the cytotoxicity at 10 µM worked out at 8.13%.
`NC(=O)Cn1nc(-c2ccccc2F)ccc1=O`: the cytotoxicity at 10 µM is -7.69%.
As for `CC(C)n1[nH]c(=O)c2c1NC(=O)CC2c1cccnc1` (stereo not given), the figure is -6.15%; as for `Cn1cc(N2CCC3(CCN(S(=O)(=O)C4CC4)C3)C2=O)cn1` (stereo not given), -2.45%; as for `CNC(=O)N1C[C@H]2CC[C@@]3(N=C(c4ccccc4)NC3=O)[C@H]2C1`, -9.84%.
`CC(C(=O)Nc1ccon1)n1ccc(C(F)(F)F)n1` (stereo not given): the cytotoxicity at 10 µM was 5.15%.
For the compound `CCn1nc(C)c2nc(C(C)C)nc(N3CCCC3)c21`, the cytotoxicity at 10 µM is -1.61%.
Regarding `Cc1cc(C(F)(F)F)nn1CC(C)C(=O)Nc1cccnc1` (stereo not given), the cytotoxicity at 10 µM stood at 11.5%.
Take `O=C1CC(c2ccc3c(c2)OCO3)c2snc(C(=O)O)c2N1` (stereo not given): the cytotoxicity at 10 µM came out at 4.43%.
On to `CNC(=O)CCc1cc(C2CCCCN2C(C)C)nc(C)n1` (stereo not given), for which the cytotoxicity at 10 µM is -1.66%.
As for `CNc1ccc(C2CN(c3cc(C)ncn3)CCO2)nc1` (stereo not given), the cytotoxicity at 10 µM came out at 7.14%.
For `Cc1ccccc1C(=O)N1CC[C@H](O)[C@@H](N2CCOCC2)CC1`, the cytotoxicity at 10 µM worked out at 5.32%.
Consider `Cc1nc(Nc2ncccn2)cc(C2CCCN2C2CCOCC2)n1` (stereo not given), for which the cytotoxicity at 10 µM is -4.45%.
Consider `O=C(CCS(=O)(=O)C1CCCC1)N1CCCC(n2ccnc2)C1` (stereo not given), for which the cytotoxicity at 10 µM was -0.968%.
The same measure for `O=S(=O)(CCc1ccccc1)Nc1cc(Cl)ccn1`: -4.81%; for `CCOC(C)c1nccn1CC(=O)Nc1cc(C)on1` (stereo not given): -5.58%; for `CS(=O)(=O)NCC1Cc2ccccc2O1` (stereo not given): 2.01%.
In the case of `Cn1cc(C(=O)NCCc2ccc(OC3CCCC3)cc2)ccc1=O`, the cytotoxicity at 10 µM was -2.51%.
On to `COC(CNC(=O)c1ccc[nH]1)c1cccc(Cl)c1` (stereo not given), for which the cytotoxicity at 10 µM was -0.23%.
For `Clc1ccc(C2(NCc3noc(C4CC4)n3)CCOCC2)cc1`, the cytotoxicity at 10 µM is -3.1%.
The same measure for `O=C(c1ccc2nncn2c1)N1CCCC1c1noc(C2CC2)n1` (stereo not given): -7.11%; for `COc1cccc(C(=O)NS(=O)(=O)c2cncc(Br)c2)c1OC`: 0.684%; for `O=C(c1cc(Cl)c2c(c1)OCO2)N1CCN(c2ncccn2)CC1`: -0.769%.
With `Cc1cc(C)n(CC2CCCN2C(=O)c2ccc3[nH]cnc3c2)n1` (stereo not given), the cytotoxicity at 10 µM came out at 3.18%.
For the compound `O=C(C[S+]([O-])Cc1cccc(Cl)c1)NC1CCCC1` (stereo not given), the cytotoxicity at 10 µM came to 0.808%.
As for `CC1(C)CN(CC(F)(F)F)CCN1CC(N)=O`, the cytotoxicity at 10 µM is 9.92%.
As for `CN(C(=O)c1ccc[nH]1)C1CC(=O)N(Cc2ccccc2)C1=O` (stereo not given), the figure is 8.02%.
As for `O=C(CNC(=O)N(Cc1ccoc1)C1CCCCC1)N1CCCC1`, the figure is -1.3%; as for `Cc1cc(C2CCCN(CC(=O)N3CCc4ccccc43)C2)n[nH]1` (stereo not given), 2.01%; as for `O=C(c1occc1CN1C(=O)Cc2ccccc21)N1CCCCCC1`, 4.52%.
For the compound `Cc1nn(C)c(Cl)c1C1CCCN1c1ncnc2[nH]ccc12` (stereo not given), the cytotoxicity at 10 µM was found to be 10.9%.
The same measure for `COCC(O)CN(C)C(=O)c1cccc(-c2csc(C)n2)c1` (stereo not given): -3.04%; for `Cc1ccc(NC(=O)N2CCCC(N(C)C)C2)c(Br)c1` (stereo not given): -3.51%.
`c1nc(N2CCN(Cc3nnnn3C3CC3)CC2)c2sccc2n1`: the cytotoxicity at 10 µM stood at 24.5%.
Regarding `CS(=O)(=O)c1ccc(NCCC2CCCO2)c(S(C)(=O)=O)c1` (stereo not given), the cytotoxicity at 10 µM is -4.27%.
For the compound `O=C(NCCNS(=O)(=O)C1CCCCC1)c1ccccc1`, the cytotoxicity at 10 µM is -3.82%.
`Cc1ccc(CNC(CN2CCN(C)CC2)c2ccccc2)cc1` (stereo not given): the cytotoxicity at 10 µM is 9.19%.
With `Cc1ccc(NC(=O)NC(C)c2nc[nH]n2)cc1` (stereo not given), the cytotoxicity at 10 µM was -0.665%.
The same measure for `CC(C)(C)N1CCCN(C(=O)c2csc(S(N)(=O)=O)c2)CC1`: 5.06%; for `N#CCCN(CCC#N)C(=O)CN1CCCC1Cc1cccc(F)c1` (stereo not given): -10.5%.
As to `Cc1cnn(CCC(=O)N2CCOC(c3nc(C(C)(C)C)n[nH]3)C2)c1` (stereo not given), the cytotoxicity at 10 µM stood at 5.17%.
Take `CCc1nnc2n1CCN(C(=O)c1ccc3[nH]cnc3c1)C2`: the cytotoxicity at 10 µM was -19.1%.
Consider `CC(C)c1nccc([C@H]2C[C@@H]3CCN(Cc4ccco4)C[C@H]3O2)n1`, for which the cytotoxicity at 10 µM is -5.25%.
In the case of `COC(=O)NCC(=O)N1CCCC(c2ncc[nH]2)C1` (stereo not given), the cytotoxicity at 10 µM came out at 2.42%.
Regarding `CCN(CC)S(=O)(=O)N1CCCC(c2nccn2Cc2cccnc2)C1` (stereo not given), the cytotoxicity at 10 µM came to 7.07%.
Regarding `Cc1ccc2oc(CN3CCn4nc(CCC(=O)O)cc4C3)c(C)c2c1`, the cytotoxicity at 10 µM was -5.56%.
As for `C=C(C)CNC(=O)C1CCC(=O)N(C2CCCC2)C1` (stereo not given), the cytotoxicity at 10 µM was -3.4%.
As to `CC1(c2ccccc2)CCC(=O)N(CCN2CCOCC2)C1` (stereo not given), the cytotoxicity at 10 µM is -8.65%.
For the compound `CC(C(=O)N1CCN(CCOc2ccccc2)CC1)n1cc(Cl)cn1` (stereo not given), the cytotoxicity at 10 µM is 10.4%.
Take `CC1(C)CC(CN2CCC3(CCC(=O)N(CCO)C3)CC2)CCO1` (stereo not given): the cytotoxicity at 10 µM was determined as 18%.
For the compound `Cn1ncc2c(NCC3CCS(=O)(=O)C3)nc(C3CCCC3)nc21` (stereo not given), the cytotoxicity at 10 µM was -5.1%.
In the case of `COc1ccc(-n2cccn2)c(CN2CCOCC(CN(C)C)C2)c1` (stereo not given), the cytotoxicity at 10 µM is -14.6%.
On to `CCc1ccccc1C(=O)N1C[C@@H](CN2CCOCC2)[C@@H](CO)C1`, for which the cytotoxicity at 10 µM is -0.125%.
Consider `Cc1ccc(-c2ncc(C(=O)N3CCCN4CCC[C@H]4C3)c(O)n2)cc1`, for which the cytotoxicity at 10 µM was -8.04%.
For `O=C(O)C1(n2cccn2)CCN(c2nc(-c3ccccc3)no2)CC1`, the cytotoxicity at 10 µM was found to be 7.47%.
For the compound `O=C1O[C@@H]2CN(Cc3ccccn3)C[C@@H]2N1CCCc1ccc(F)cc1`, the cytotoxicity at 10 µM is -0.687%.
The same measure for `CCNC(=O)[C@@H]1C[C@@H](N)CN1C(=O)CCc1ccc(C)c(C)c1`: 2.72%; for `Cc1nn(CC(=O)N2CCC3(CN(C)C(=O)O3)C2)c(=O)c2ccccc12` (stereo not given): 9.74%; for `Cc1cc(C(F)(F)F)nc(CCNc2nc(C)nc3c2cnn3C)n1`: 4.79%.
As for `CCn1nc(CC(C)C)cc1C(=O)NCC(F)(F)F`, the cytotoxicity at 10 µM stood at 21.3%.
Turning to `Cc1cc(-c2cncnc2)ccc1OCC(N)=O`, the cytotoxicity at 10 µM was 8.07%.
For the compound `Cc1ccccc1CSc1nc(N)cc(N2CCCC(O)C2)n1` (stereo not given), the cytotoxicity at 10 µM was -6.52%.
As for `Cc1ccc(C)c(C(=O)N2CCC3(CCC(=O)N(CC(N)=O)C3)CC2)c1`, the figure is 17.7%; as for `CCOc1cc(C)nc(N2CCN(C(=O)c3cscn3)CC2)n1`, -7.54%; as for `CC(C)Cc1nc(CN2CCOC(Cn3cncn3)C2)no1` (stereo not given), 2.07%.
For `Cc1nc(CN(C)CC(c2cccs2)N2CCOCC2)no1` (stereo not given), the cytotoxicity at 10 µM is -2.15%.
With `Cc1ccc(C(C)C(=O)N2CCCN(Cc3cscn3)CC2)cc1` (stereo not given), the cytotoxicity at 10 µM is -5.31%.
The same measure for `CC(C)c1nc(C2CCCN(C(=O)CCn3ccccc3=O)C2)no1` (stereo not given): -18.4%; for `CN(C)CC1CN(Cc2ccc(-n3cccn3)cc2)CCO1` (stereo not given): 4.09%.
Regarding `CNC(=O)CCS(=O)(=O)Cc1cc(Cl)c2c(c1)OCCO2`, the cytotoxicity at 10 µM is -4.89%.
For the compound `CCCNC(=O)C1CCN(Cc2csc(CC)n2)CC1`, the cytotoxicity at 10 µM is -10.4%.
Consider `Cc1csc(N2CCCN(C(=O)c3ccoc3C)CC2)n1`, for which the cytotoxicity at 10 µM is -8.45%.
The same measure for `Cc1ccc(OCCN2CCCC(c3cc(C(N)=O)[nH]n3)C2)cc1` (stereo not given): -9.14%; for `Cc1cnn(CC2CN(CC(=O)Nc3ccnn3C(C)C)CCO2)c1` (stereo not given): -8.06%.
As to `Cc1cnn(CC2CCCN2CC(=O)NC2CCOCC2)c1` (stereo not given), the cytotoxicity at 10 µM is -16%.
Consider `COc1ccc(C)cc1C(C)NC(=O)NCCCn1cncn1` (stereo not given), for which the cytotoxicity at 10 µM was 2.62%.
As for `Cc1cc(C)c(CNC(=O)N2CCCC2C(N)=O)c(=O)[nH]1` (stereo not given), the figure is -0.241%.
Turning to `Cc1noc(C)c1CNc1cc(N2CCCC2CO)ncn1` (stereo not given), the cytotoxicity at 10 µM amounted to 1.42%.
Consider `COc1ccc(OCCc2cc(C3CCN(CC(C)C)C3)n[nH]2)cc1` (stereo not given), for which the cytotoxicity at 10 µM worked out at 1.97%.
On to `Cc1ccc(CN(CCCN(C)C)Cc2cnc(N(C)C)nc2)o1`, for which the cytotoxicity at 10 µM was 2.26%.
Consider `COCC1CN(Cc2cc(C)on2)Cc2cn(CC3CCCC3)nc21` (stereo not given), for which the cytotoxicity at 10 µM came out at 6.4%.
For the compound `O=C(c1ccncc1)N1CCN2C[C@H](Oc3cccc(F)c3)C[C@H]2C1`, the cytotoxicity at 10 µM amounted to 8.28%.
On to `O=C(Cc1ccccn1)N1CCC2(CC1)CN(CC1CC1)C(=O)CO2`, for which the cytotoxicity at 10 µM is 7.43%.
`Cc1nc(N2CCCC2)nc2c1CCN(Cc1ccco1)CC2`: the cytotoxicity at 10 µM is -6.52%.
Regarding `Cc1nc(CN2CCc3ncnc(-c4ccc(F)cc4)c3CC2)cs1`, the cytotoxicity at 10 µM was 4.89%.
In the case of `CC(C)N1CCC2(CCN(C(=O)c3cccnc3)CC2)C1`, the cytotoxicity at 10 µM was found to be 5.27%.
The same measure for `Cc1cnc(N2CCc3ncnc(N4CCN(C)CC4)c3CC2)nc1`: -1.73%; for `O=C(NCc1ccccc1)N1C[C@@H]2C[C@H](C(=O)N3CCCC3)[C@H](C1)O2`: 8.46%.
Turning to `Nc1ncccc1CN1C[C@H]2CC[C@@H](C1)N(CC1CC1)C2=O`, the cytotoxicity at 10 µM was -0.956%.
On to `O=c1c2c[nH]c(N3CCCC3)nc-2cn1CCc1ccc(Cl)cc1`, for which the cytotoxicity at 10 µM amounted to 11.9%.

The values are drawn from ChEMBL document CHEMBL4513216, “Probing the Open Global Health Chemical Diversity Library for Multistage-Active Starting Points for Next-Generation Antimalarials” (ACS Infect Dis, 2020).
